Bioassay records: PubChem BioAssay, several laboratories
Most compounds without a hit are left out; they make up all but 2.9% or so of the library.
IMP-1 inh: inhibitors of Pseudomonas aeruginosa IMP-1 metallo-beta-lactamase; purified IMP-1, nitrocefin hydrolysis, epi-absorbance fluorescence; inhibition, % at 5.6 µM; 0.45% of 290,000 active; AID 1556;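 active = inhibition above the mean plus 3 SD of all compounds in the same screening run, cut at about 4.5% in these data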;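 note: 0% = IMP-1 with DMSO and 100% = DMSO wells lacking enzyme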
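System: Purified IMP-1 | Read-out basis: Percent enzyme inhibition | Controls: IMP-1 with DMSO as 0%, enzyme-free DMSO as 100% | Replicates: One well per compound | Doses: 5.6 µM nominal single concentration | Detection: Epi-absorbance fluorescence, 480 nm excitation, 530 nm emission | Incubation: 25 °C, 15 min preincubation, 25 min reaction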
NALP3 yeast inh: blocks the NALP3 inflammasome reconstituted in yeast | Yeast reconstituted NLRP3/ASC/caspase-1, beta-gal luminescence, 24 h | inhibition, % at 10 µM | 0.39% of 330,000 active;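 active = inhibition of 50% or more; inactive = inhibition below 50%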;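 note: plate controls were induced DMSO wells for no effect and uninduced yeast grown without galactose for full effect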
PolyA inh: yeast polyadenylation inhibition | S. cerevisiae SKY197-pL101 polyadenylation reporter, beta-gal luminescence; efflux-impaired pdr1/pdr3 knockout yeast; score 100 = 6 SD above DMSO | activity score, % at 12 µM | 0.02% of 300,000 active | AID 1875;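 active = lowest replicate activity score at least 50, where 100 means six control SD above control mean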;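 note: yeast exposed to compound for 9 h at 30 °C; higher score means more reporter readthrough which indicates perturbed polyadenylation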
VIM-2 inh: inhibitors of Pseudomonas aeruginosa VIM-2 metallo-beta-lactamase; purified VIM-2, nitrocefin hydrolysis, epi-absorbance fluorescence; inhibition, % at 5.6 µM; 0.89% of 290,000 active; AID 1527;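 active = inhibition above the mean of all tested compounds plus 3 SD, cutoff set per screening run, cut at about 7.5% in these data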;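 note: red hydrolysis product quenches plate fluorescence so inhibitors raise well fluorescence; 0% = enzyme with DMSO and 100% = DMSO without enzyme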
NALP1 inh: NALP1 inhibition; AID 2071; inhibition, % at 10 µM; S. cerevisiae NALP1/ASC/caspase-1 growth, X-gal OD620, 72 h; 0.61% of 280,000 active; in the data active = inhibition mostly above about 24%, no sharp cut-off; inactive = mostly below about 32%
Mot1-301 SUMO: SUMOylation pathway inhibition by Mot1-301 growth rescue. S. cerevisiae Mot1-301 growth rescue, ATP luminescence, 38.5C; percent above DMSO median, 100 means doubled. growth rescue, % at 18.8 µM. 1% of 320,000 active. AID 2716;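 active = every valid replicate shows activation above 250% relative to neutral control wells; inactive = the rest, any valid replicate at or below 250%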;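 note: OY570 slx delta 5 strain wells were the positive control but not used for scaling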
* = called active by the depositor; . = no result given; + = active, no number.

SMILES	IMP-1 inh	NALP3 yeast inh	PolyA inh	VIM-2 inh	NALP1 inh	Mot1-301 SUMO
Cc1nc2cccc(C(=O)NC3CCCCC3)c2o1	-2	10	5	-3	32*	-3
Cc1c(C(=O)N2CCCCC2)c(S(=O)(=O)N2CCc3ccccc32)c(C)n1C	0	-2	-7	2	23	91
Cc1cc2c3c([nH]c2cc1S(=O)(=O)N1CCC2(CC1)OCCO2)CCCC3=O	1	4	-1	2	11	157
CCOC(=O)c1sc(NC(=O)CSc2nc(-c3ccco3)cc(C(F)(F)F)n2)c(C(=O)OC)c1C	-2	16	8	-2	3	-1
Cc1ccc(NC(=O)C2CCN(S(C)(=O)=O)CC2)cc1Cl	-3	13	0	-1	14	142
C=CCN(c1ccccc1)S(=O)(=O)c1cccc(C(=O)NC2CCN(Cc3ccccc3)CC2)c1	.	19	4	.	.	96
Cc1ccc(S(=O)(=O)N(C)CC(=O)NNC(=O)CCS(=O)(=O)c2ccccc2)cc1	.	9	.	.	.	28
Cc1ccc2[nH]c(=O)c3cc(C(=O)NC(C)C)sc3c2c1	-1	6	-11	2	14	228
COCCCNCCOCCOc1c(OC)cccc1OC	-2	7	-14	-2	24*	3
CN1CCN(C(=O)c2ccc(CS(=O)(=O)c3c(Cl)cccc3Cl)o2)CC1	-5	14	-3	-4	-12	-14
O=C(N/N=C\C=C\c1ccc(Br)cc1)c1ccc2c(c1)OCO2	25*	12	-3	0	9	13
CC(CCc1ccccc1)NC(=O)COC(=O)c1ccc(NC(=O)CC#N)cc1 (stereo not drawn)	-2	4	8	-2	4	-14
O=S(=O)(CC(CN1CCCC1)N1CCCC1)c1ccc2ccccc2c1 (stereo not drawn)	-3	41	15	-4	52*	-24
Fc1ccc(C2CCCN2Cc2nc(Cc3ccccc3F)no2)cc1 (stereo not drawn)	-4	0	-2	-4	24*	-1
COc1coc(C(O)CN)cc1=O (stereo not drawn)	-2	7	10	-3	26	16
Cc1ccc2nc3c(cc(C(=O)NC4CCCC4)c(=N)n3C3CCCCC3)c(=O)n2c1	-1	20	-28	12*	-2	271
Cc1cc(=O)oc2cc(OCC(=O)NCc3ccncc3)ccc12	-3	17	-7	2	-1	-5
Cc1ccc(/C(N)=N/OC(=O)C(C)c2ccc([N+](=O)[O-])cc2)cc1 (stereo not drawn)	-6	-9	-19	-2	12	1
CSc1nnc2c(n1)OC(C)=Nc1ccccc1-2	-2	6	-11	11*	-8	-12
CCCOC(=O)c1c(NC(=O)CSc2nc(-c3ccco3)cc(C(F)(F)F)n2)sc(C(=O)OC)c1C	-4	16	-11	-4	41*	-3
c1ccc2nc(-c3nccs3)ccc2c1	-2	3	-22	-3	-5	-11
COC(=O)c1ccccc1NC(=O)CSc1nc(N)cc(N)n1	-4	6	1	-4	32*	-3
CCN(CC)CCCNC(=O)c1cn(CC)c2cc(N3CCN(C(=O)c4ccco4)CC3)c(F)cc2c1=O	-3	-1	-5	12*	14	2
O=C(CN1C(=O)/C(=C/c2cccc(Br)c2)SC1=S)NCCCN1CCOCC1	4.8*	7	1	-3	12	-9
CCN(CC(=O)Nc1ccc(NC(C)=O)cc1)C(=O)CCCSc1nc2ccccc2[nH]1	.	-3	-6	.	.	-18
SMILES	IMP-1 inh	NALP3 yeast inh	PolyA inh	VIM-2 inh	NALP1 inh	Mot1-301 SUMO
CC(C)c1nc2sc3c(=S)nc[nH]c3c2c2c1CCC2	4.5*	-4	-4	-5	-4	87
O=S(=O)(c1ccc2c(c1)OCCO2)N1CCC(O)(c2ccc(Cl)cc2)CC1	-4	15	6	-1	35*	-13
Cn1c(-c2ccc(C=O)s2)nc2c3ccccc3c3ccccc3c21	-2	24	-13	1	32*	-3
CC(=O)Oc1ccc(C(=O)Nc2cccc(-c3nnc(-c4ccco4)o3)c2)cc1	42*	-4	-7	-3	6	-3
COc1ccccc1C(=O)NNC(=S)NC(=O)c1cccs1	-4	23	-50	-3	-9	-16
Cc1ccc(NC(=O)c2c3c(nc4ccccc24)CCC3)cc1	-1	31	-95	-2	5	-28
O=C(O)CC/C(=C\c1ccc2c(c1)OCO2)c1nc2ccccc2s1	-4	16	-28	11*	11	-6
COc1ccccc1N1CCN(S(=O)(=O)c2cc3[nH]c(=O)c(=O)[nH]c3cc2C)CC1	4.5*	-7	0	-1	6	-8
O=C(COc1ccc(Br)cc1)NCCNC(=O)c1ccncc1	-2	16	7	-2	9	3
Cc1cc(Cl)c(OCCOCCN2CCC(C)CC2)c(Br)c1	-2	17	4	-1	52*	24
CCC(c1nnnn1C1CCCCC1)N1CCN(C(=O)c2ccco2)CC1 (stereo not drawn)	-3	6	9	-1	2	-6
COc1ccc(S(=O)(=O)NCC2CCCN(Cc3cccc(C(C)=O)c3)C2)cc1 (stereo not drawn)	0	2	11	0	6	51
Cc1ccc(N/C(CSC(N)=O)=N\S(=O)(=O)c2ccc(C)cc2)cc1	5.0*	4	-17	-1	12	-10
CC12CCC(C(=O)Nc3nc4ccccc4s3)(OC1=O)C2(C)C (stereo not drawn)	-4	9	-9	-6	-2	-6
COc1c(Cl)cc(Cl)cc1CNc1ccc(S(N)(=O)=O)cc1	0	16	-4	0	0	327*
Cc1ccc(Nc2c(-c3ccccn3)nc3ccc(C)cn23)cc1	-5	47	3	-4	-36	66
O=C(O)CN(c1ccccn1)S(=O)(=O)c1ccccc1	-3	4	-4	-3	43*	-12
CCC1CCCCN1CCCNC(=O)Cn1cnc2sc(C)c(S(=O)(=O)N3CC(C)CC(C)C3)c2c1=O (stereo not drawn)	-3	6	2	-3	7	287
Cc1cc(NCCN2CCOCC2)n2c(nc3ccccc32)c1C#N	-5	-3	15	7	8	-15
Cc1ccc(C(=O)N/C(=C\c2ccco2)C(=O)NCCCn2ccnc2)cc1	8.8*	5	8	-3	23	62
N#Cc1ccccc1OCC(=O)OCCCOC(=O)COc1ccccc1C#N	0	-6	9	0	19	300*
COc1ccc(C(=O)CCC(=O)N2CCN(c3ccc([N+](=O)[O-])cc3)CC2)cc1	0	9	2	1	24	9
COc1ccccc1NC(=O)Cn1ncc2c1-c1ccccc1OC2	-5	9	-7	-5	36	-18
Cc1cc([N+](=O)[O-])ccc1NC(=O)CCC(=O)N1CCCC1	-4	1	-2	-5	8	239
